# HTR1E antagonist: antagonists of human 5-HT1E serotonin receptor | P28566 | CHO 5-HT1E Ga15 NFAT-bla reporter, FRET, antagonist | inhibition, % at 6 µM | 65,000 compounds, 0.99% hits | AID 571;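 active means inhibition above a set limit, the mean inhibition across every tested compound plus 3 SD, cut at about 29% in these data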;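 further: signal is the 460 over 535 nm emission ratio of beta-lactamase substrate; 0% = agonist plus DMSO wells and 100% = wells without agonist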
# S1P1 ag pot: agonists and agonism potentiators of human S1P1 receptor | P21453 | S1P1 CRE-bla cells, forskolin, beta-lactamase FRET, potentiator mode; S1P1 agonist co-added at EC20, 2 nM; 100% = saturating reference agonist, 0% = basal | activation, % at 9.5 µM | 56,000 compounds, 0.57% hits | AID 449;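 active means activation above a cutoff set at the mean activation of all tested compounds plus 3 SD, cut at about 54% in these data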;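 further: forskolin at 4 µM as EC80 and the EC20 agonist is SEW2871; 100% = SEW2871 at its EC100 plus forskolin at EC80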
# S1P3 agonist: S1P3 (human) receptor agonism. 60,000 compounds, 0.1% hits. activation, % at 4.5 µM. Q99500. S1P3 NFAT-BLA reporter cells, FRET ratio; relative to 1 µM S1P, basal subtracted;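 active means activation above the screen-wide mean plus 3 SD, cut at about 4.5% in these data, passing the limit was not always enough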
# Target sequence (Q99500 whole entry, looked up): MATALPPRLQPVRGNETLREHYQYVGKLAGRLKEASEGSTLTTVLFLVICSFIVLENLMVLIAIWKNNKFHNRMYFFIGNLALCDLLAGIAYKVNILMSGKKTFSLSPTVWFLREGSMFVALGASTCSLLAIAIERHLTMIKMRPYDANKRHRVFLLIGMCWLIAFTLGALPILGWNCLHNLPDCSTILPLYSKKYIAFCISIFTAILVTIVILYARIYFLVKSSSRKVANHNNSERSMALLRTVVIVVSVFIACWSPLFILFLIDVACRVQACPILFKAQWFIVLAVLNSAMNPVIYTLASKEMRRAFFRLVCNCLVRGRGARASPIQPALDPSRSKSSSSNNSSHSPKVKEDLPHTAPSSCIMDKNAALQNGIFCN
#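 material = human S1P3 NFAT-BLA reporter CHO cells | schedule = 4 h compound at 37 °C, 2 h substrate at RT | measured by = fluorescent BLA substrate, ex 405 nm, em 460/535 nm ratio | controls = 1 µM S1P reference | replication = primary once, confirmation triplicate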
# 5HT1a ag: 5-HT1a (human) receptor agonism; P08908; CHO 5-HT1a Ga15 NFAT-bla reporter, FRET ratio; 0% basal, 100% maximal reference agonist; activation, % at 10 µM; 65,000 compounds, 0.56% hits; AID 567;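 active means activation above the screen-wide mean activation plus 3 SD, cut at about 19% in these data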;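 further: 0% = DMSO wells and 100% = 5-CT at EC100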
# 5HT1a antag: blocks the human serotonin 5-HT1a receptor; AID 612; inhibition, % at 10 µM; P08908; CHO 5-HT1a Ga15 NFAT-bla reporter, antagonist mode; 62,000 compounds, 0.68% hits;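 active means inhibition above the mean of all tested compounds plus 3 SD, cut at about 43% in these data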;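 further: receptor stimulated by 5-CT agonist at 100 nM near EC80; beta-lactamase reporter measured by ratiometric fluorescence of a cleavable substrate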
# 5HT1E ag: 5-HT1E (human) receptor agonism. CHO 5-HT1E Ga15 NFAT-bla reporter, FRET; 0% DMSO wells, 100% control agonist wells. AID 574. activation, % at 6 µM. 65,000 compounds, 0.69% hits;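 active means activation above a set limit, the screen-wide mean activation plus 3 SD, cut at about 8.5% in these data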;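 further: 100% = positive control agonist at 1 µM giving full maximal response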
# The depositor's hits bear a star; nt = not tested or not shown. Hits are enriched below; roughly 3% of the tested compounds scored in any of these assays.
SMILES,HTR1E antagonist,S1P1 ag pot,S1P3 agonist,5HT1a ag,5HT1a antag,5HT1E ag
COC1(c2cc(-c3ccccc3)nc(N)n2)CCCCC1,-9,-38,0,-1,-6,1
COc1ccc(S(=O)(=O)N(CC(=O)NC2CC2)c2ccc(C)cc2)cc1OC,4,nt,-1,0,-2,0
COc1ccc(C2CC(c3c(O)cc(C)oc3=O)=NCCS2)c(OC)c1 (stereo unspecified),65*,43,-2,-4,39,-1
CN(CC(=O)N1CC=C(c2ccccc2)CC1)S(=O)(=O)c1cnc[nH]1,6,-1,-1,-5,2,0
CCCOc1ccccc1C1C(C(=O)OC)=CN(C(C)C)C=C1C(=O)OC,3,-86,2,13,-8,8
OCCN1CCN(CCCN2c3ccccc3Sc3ccc(Cl)cc32)CC1,0,-12,-3,-4,nt,0
COc1ccc(OCC(O)Cn2c(=N)n(Cc3ccccc3)c3ccccc32)cc1 (stereo unspecified),12,9,-1,-3,48*,-2
CCC(C)(C)n1nnnc1C(c1cccc(C#N)c1)N1CCN(c2cccc(C)c2C)CC1 (stereo unspecified),-2,11,0,-2,18,10*
CCOC(=O)N1CCN(S(=O)(=O)c2ccc(F)c(C(=O)Nc3cccc(C)c3C)c2)CC1,-6,-2,2,0,-6,0
COCc1cc(CN2CCCC2)c(O)c2ncccc12,16,-18,-1,0,5,2
OC1CCCN(c2c3c(nc4cc(-c5cccc(Cl)c5)nn24)CCC3)C1 (stereo unspecified),38*,nt,nt,1,7,-1
COC(=O)c1sccc1NC(=O)c1ccc(Br)o1,20,-30,-1,-1,1,0
COc1cccc(NC(=O)N2CCN(c3cccc(C)c3)C(C)C2)c1 (stereo unspecified),3,7,0,-2,15,0
CCCn1c(=O)c(C(=O)Nc2nnc(C)s2)c(O)c2ccccc21,0,-2,1,-1,-15,0
Cc1noc(C)c1CSc1nc2ccccc2c(=O)n1-c1ccc(F)cc1F,21,-4,-2,0,46*,0
CN(C)CCNC(=O)C(C(=O)c1ccc(F)cc1)n1ccccc1=O (stereo unspecified),0,-4,-2,120*,4,1
O=C(CSc1nnc(Cc2cccs2)n1Cc1ccco1)Nc1cc(Cl)cc(Cl)c1,-6,7,0,3,46*,1
CCOC(=O)C1=C(C)NC(=O)NC1c1ccc2c(c1)OCCO2 (stereo unspecified),-3,9,0,-4,8,0
CCCC(c1nnnn1C1CCCCC1)N1CCN(c2ncccn2)CC1 (stereo unspecified),2,0,-1,1,8,0
CCOc1ccccc1N1CCN(CC(O)COc2ccc3c(C)cc(=O)oc3c2)CC1 (stereo unspecified),6,nt,nt,5,89*,0
CCOC(=O)C1CCN(c2ncnc3c2cnn3-c2ccc(Cl)cc2)CC1,-4,-12,-4,3,nt,0
COc1cc(C)c(N)cc1C(C)C,-5,-9,0,1,-5,23*
Cn1c(C(=O)NCCCN2CCN(c3ccc(F)cc3)CC2)cc2c(=O)n(C)c3ccccc3c21,2,-10,-1,14,65*,1
CCN1C=C(C(=O)OC)C(c2cccc(C)c2)C(C(=O)OC)=C1,-5,nt,nt,20*,-19,6
COC(=O)CCCCC(=O)C1C(=O)CC(C)(C)C(C(=O)OC)C1=O (stereo unspecified),-2,nt,0,24*,4,2
COC(=O)c1ccccc1NC(=O)Cn1c(-c2nonc2N)nc2ccccc21,81*,20,-2,-2,74*,-1
CC1=C(C(=O)OC2CCCCCC2)C(c2ccc(C)o2)C2=C(CCCC2=O)N1 (stereo unspecified),10,-6,-2,-2,27,-1
O=C(CN1C(=O)NC2(CCCCCC2)C1=O)N1CCC(Cc2ccccc2)CC1,1,19,-1,-2,-18,0
Cc1ccc2oc(=O)n(CCOc3ccccc3Cl)c2c1,32*,5,-1,0,24,-2
CC(C)C1O/C(=N/C(=O)Nc2ccc(Cl)c(Cl)c2)NC1=O (stereo unspecified),3,12,0,0,10,0

# Screens: PubChem, The Scripps Research Institute Molecular Screening Center
